Calls of active or inactive are those of the source. The rule behind the calls is not given here.
What was measured:
[1] = Half life in mouse liver microsomes at 1 uM incubated for 15 mins prior to beta-NADPH addition by LC-MS/MS analysis; assay type: ADME, Microsome; settings: microsomes, 0.25 h, 1 µM
Summary of the method: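 Compounds at 1 μM incubated with mouse liver microsomes. Degradation followed by LC–MS and reported as half-life.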

[2] = system: MDA-MB-231; experiment: Inhibition of HSP70 in human MDA-MB-231 cells assessed as reduction of Raf level at 0.6 to 10 uM after 24 hrs by Western blot analysis; assay type: cell-based
Summary of the method: (§1)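 MCF7 or MDA-MB-231 cells treated for 24 h across a range of concentrations. Lysates probed by Western blot for the Hsp70 clients p53, Akt1 and Raf1, alongside Hsp70 and Hsp90. Blots are representative of experiments run in triplicate.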

[3] = system: MDA-MB-231; experiment: Inhibition of HSP70 in human MDA-MB-231 cells assessed as reduction of Akt1 level at 0.6 to 10 uM after 24 hrs by Western blot analysis; assay type: cell-based; summary of the method: as §1
[4] = system: MCF7; experiment: Upregulation of Hsp90 protein expression in human MCF7 cells at 0.6 to 10 uM after 24 hrs by Western blot analysis; assay type: functional, cell-based
Summary of the method: (§2)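 MCF7 and MDA-MB-231 cells treated for 24 h across a range of concentrations. Lysates Western blotted for p53, Akt1, Raf1, Hsp70 and Hsp90. Representative of triplicate experiments.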

[5] = system: MCF7; experiment: Inhibition of HSP70 in human MCF7 cells assessed as reduction of Akt1 level at 0.6 to 10 uM after 24 hrs by Western blot analysis; assay type: cell-based; summary of the method: as §1
[6] = system: MEF; experiment: Cytotoxicity against C57BL/6 mouse MEF assessed as growth inhibition after 72 hrs by MTT assay; assay type: cell-based; settings: C57BL/6, MEF
Summary of the method: (§3)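 Antiproliferative activity measured by MTT assay. EC50 is the average of triplicate experiments, with error as SEM.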

[7] = system: MCF7; experiment: Upregulation of Hsp70 protein expression in human MCF7 cells at 0.6 to 10 uM after 24 hrs by Western blot analysis; assay type: functional, cell-based; summary of the method: as §2
[8] = system: MDA-MB-231; experiment: Cytotoxicity against human MDA-MB-231 cells assessed as growth inhibition after 72 hrs by MTT assay; assay type: functional, cell-based; settings: MDA-MB-231, 72 h; summary of the method: as §3
[9] = system: MCF7; experiment: Cytotoxicity against human MCF7 cells assessed as growth inhibition after 72 hrs by MTT assay; assay type: functional, cell-based; settings: MCF7, 72 h; summary of the method: as §3
[10] = system: MCF7; experiment: Inhibition of HSP70 in human MCF7 cells assessed as induction of […] p53 level at 5 to 10 uM after 24 hrs by Western blot analysis; assay type: cell-based; summary of the method: as §2
[11] = system: MDA-MB-231; experiment: Upregulation of Hsp70 protein expression in human MDA-MB-231 cells at 0.6 to 10 uM after 24 hrs by Western blot analysis; assay type: functional, cell-based; summary of the method: as §2
[12] = Selectivity ratio of EC50 for C57BL/6 mouse MEF to EC50 for human MDA-MB-231 cells; assay type: ADME; settings: C57BL/6, mouse and human, mouse embryonic fibroblasts (MEF) versus MDA-MB-231 cells
Summary of the method: (§4)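 Antiproliferative EC50 values measured by MTT assay in mouse embryonic fibroblasts and in the breast cancer line (MCF7 or MDA-MB-231), averaged over triplicate experiments, error SEM. Selectivity taken as the ratio of fibroblast EC50 to cancer-cell EC50.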

[13] = system: MCF7; experiment: Inhibition of HSP70 in human MCF7 cells assessed as reduction of Raf level at 0.6 to 10 uM after 24 hrs by Western blot analysis; assay type: cell-based; summary of the method: as §1
[14] = Selectivity ratio of EC50 for C57BL/6 mouse MEF to EC50 for human MCF-7 cells; assay type: ADME, cell-based; settings: C57BL/6, mouse and human, mouse embryonic fibroblasts (MEF) versus MCF-7 cells; read-out: Ratio EC50; summary of the method: as §4
[15] = system: MDA-MB-231; experiment: Upregulation of Hsp90 protein expression in human MDA-MB-231 cells at 0.6 to 10 uM after 24 hrs by Western blot analysis; assay type: functional, cell-based; summary of the method: as §2

CCn1c(=O)/c(=C2\Sc3cccc(F)c3N2C)s/c1=C\c1scc[n+]1Cc1ccccc1.[Cl-]
t1/2 [1]: ND(Insoluble)
inhibition [2]: 25%
inhibition [3]: 25%
Activity [4]: inactive
inhibition [5]: 25%
EC50 [6]: 8.3 µM
Activity [7]: inactive
EC50 [8]: 0.4 µM
EC50 [9]: 1 µM
inhibition [10]: Active
Activity [11]: inactive
selectivity ratio [12]: 21
inhibition [13]: 25%
selectivity ratio [14]: 8
Activity [15]: inactive

From ChEMBL document CHEMBL3091336, “Analogs of the Allosteric Heat Shock Protein 70 (Hsp70) Inhibitor, MKT-077, as Anti-Cancer Agents” (ACS Med Chem Lett, 2013)
